TAAR1 antag: human TAAR1 antagonism. Q96RJ0. CHO RD-HGA16 TAAR1, Fluo-8 calcium fluorescence, antagonist. inhibition, % at 3 µM. actives 1.5% (n = 360,000). AID 624466;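 active = inhibition above a per-plate cutoff, the mean inhibition of test compounds on that plate plus 3 SD, cut at about 49% in these data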
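Test system: RD-HGA16 CHO cells with stable hTAAR1 and Gα16 / Probe or stimulus: EC80 β-phenethylamine stimulus / Times: seeding 17-24 h prior, 75-min 37 °C, 30-min RT dye loading / Detection: Fluo-8 calcium-sensitive fluorescence / Read-out basis: % inhibition scaled between DMSO and EC80 PEA controls / Repeats: singlicate, one well per test compound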
TAAR1 agonist: agonists of human TAAR1; CHO RD-HGA16 TAAR1, Fluo-8 calcium fluorescence; vehicle wells 0%, saturating PEA agonist 100%; activation, % at 3 µM; actives 0.99% (n = 360,000); AID 624467;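 active = activation above the mean activation of all test compounds in the run plus 3 SD, cut at about 38% in these data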
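Repeats: no replicates (n 1) | Material: CHO-derived RD-HGA16 cells with stable Gα16 and human TAAR1 | Technique: Kinetic Fluo-8 calcium fluorescence | Schedule: 17-24 h seeding, 75 min 37 °C dye, 30 min RT | Evaluation: % activation from peak over basal fluorescence ratio, DMSO-to-PEA scaled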
CHO parental Ca: signal in parental CHO cells, OX1R antagonist counter-screen; parental CHO-K1, ATP-induced calcium, Fluo-8 fluorescence; inhibition, % at 5.6 µM; actives 0.63% (n = 330,000); AID 463079;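 active = inhibition above that plate's mean sample inhibition plus 3 SD, cut at about 26% in these data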
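Assay system: untransfected parental CHO cell line. Also added: ATP agonist challenge. Dosing: one dose, 5.6 µM nominal. Measured by: Fluo-8 fluorescence. Read-out: % inhibition. Benchmarks: ATP wells versus no-ATP DMSO wells. Repeats: no replicates.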
GPR7 antag: blocks human GPR7 receptor signaling | AID 1861 | inhibition, % at 4.4 µM | actives 1.1% (n = 290,000) | GPR7-expressing cells, fluorescence antagonist assay | P48145; in the data active = inhibition above about 16%, passing the limit was not always enough;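 also: cells stimulated with the agonist NPW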
Target sequence (P48145 whole entry, looked up): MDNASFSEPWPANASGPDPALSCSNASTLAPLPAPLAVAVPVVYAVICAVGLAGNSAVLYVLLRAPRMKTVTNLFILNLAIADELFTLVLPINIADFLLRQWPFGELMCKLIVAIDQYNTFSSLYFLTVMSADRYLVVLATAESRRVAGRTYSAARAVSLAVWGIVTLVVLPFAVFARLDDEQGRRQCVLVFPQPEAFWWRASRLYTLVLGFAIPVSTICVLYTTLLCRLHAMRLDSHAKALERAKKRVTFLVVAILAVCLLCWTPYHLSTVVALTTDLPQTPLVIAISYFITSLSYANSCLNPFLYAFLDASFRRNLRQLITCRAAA
OX1R antag-1: OX1R (human) antagonism. AID 485270. inhibition, % at 6.6 µM. O43613. OX1R-expressing cells, FRET antagonist read-out. actives 1.8% (n = 330,000); in the data active = inhibition mostly above about 38%, no sharp cut-off; inactive = mostly below about 40%
OX1R antag-2: antagonists of human orexin 1 receptor; O43613; CHO/OX1R cells, Fluo-8 calcium fluorescence, orexin A; inhibition, % at 5 µM; actives 0.43% (n = 330,000);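 active = inhibition above its plate's threshold, mean inhibition of all tested compounds on the plate plus 3 SD, cut at about 37% in these data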
Of the large screens only hits and unclear results are named; the others gave an inactive call. Most compounds without a hit are left out; they make up all but 4.6% or so of the library.

COc1cc(Br)cc2cc(C(=O)OC3CCN(C)CC3)c(=O)oc12	OX1R antag-1 49
CC(NC(=O)Nc1ccc([N+](=O)[O-])cc1)C(c1ccccc1)N1CCOCC1 (stereo unspecified)	TAAR1 agonist 49
CCc1cc(-c2[nH]ncc2-c2ccc([N+](=O)[O-])cc2)c(O)cc1OC	CHO parental Ca 60 (no result: TAAR1 antag, TAAR1 agonist)
COc1cc(/C=N/NC(=O)Cc2ccccc2)cc([N+](=O)[O-])c1O	OX1R antag-1 54
COc1ccccc1CNc1ncnc2sccc12	CHO parental Ca 40.6, OX1R antag-1 47.5
CCOC(=O)CN1C(=O)N(c2ccc(OC)cc2)[C@H]2CC3c4ccccc4C[C@]3(C)[C@@H](C(=O)N(C)C3CCCCC3)C[C@H]21 (stereo partly specified)	none (no result: CHO parental Ca, GPR7 antag, OX1R antag-1, OX1R antag-2)
O=C(NCc1ccc(F)cc1)c1cc(C2CCCN(C(=O)C3CCCCC3)C2)on1 (stereo unspecified)	none (no result: CHO parental Ca, GPR7 antag, OX1R antag-1, OX1R antag-2)
O=C(CN1C(=O)C2C3CC(C(Br)C3Br)C2C1=O)N1CCOCC1 (stereo unspecified)	none
C[C@H](CO)N1C[C@H](C)[C@@H](CN(C)S(C)(=O)=O)OCc2cnnn2CCCC1=O	none (no result: CHO parental Ca, GPR7 antag, OX1R antag-1, OX1R antag-2)
O=C(N[C@H](C(=O)N1CCC[C@H]1C(=O)NC1CCCC1)C1CCCCC1)C1CCCC1	none (no result: CHO parental Ca, GPR7 antag, OX1R antag-1, OX1R antag-2)
COc1cccc(C2=NOC(C(=O)NCc3ccccn3)C2)c1 (stereo unspecified)	TAAR1 agonist 45
Cc1cc(OCCCCCNCCO)cc(C)c1Cl	GPR7 antag 19.1
COc1ccc(C)cc1NC(=O)CSc1nc2scc(C)c2c(=O)[nH]1	OX1R antag-1 71
Cc1cc(Cl)c(S(=O)(=O)N2CCSCC2)cc1OCC(=O)NC1CCCCC1	TAAR1 antag 54
COc1ccc(-n2nc([N+](=O)[O-])c(=NCCc3ccc(C)cc3)n2O)cc1	none
Cc1cc(C)nc(-n2nc(C)cc2NC(=O)CN2CCCC(C)C2)n1 (stereo unspecified)	none
O=C(Nc1ccccc1)c1ccccc1OS(=O)(=O)c1ccccc1	none
CCOC(=O)CC(NC(=O)Cn1nnc(-c2ccccc2Cl)n1)c1ccc(OC)cc1 (stereo unspecified)	TAAR1 agonist 46, GPR7 antag 20
COC(=O)C1=CN(c2ccc(Oc3ccccc3)cc2)C(N)=C(C#N)C1c1ccccc1 (stereo unspecified)	none (no result: CHO parental Ca, GPR7 antag, OX1R antag-1, OX1R antag-2)
OCC[C@@H]1C[C@H](O)[C@@H](O)[C@@]2(OCCc3cc(C(F)(F)F)ccc32)O1	none (no result: CHO parental Ca, GPR7 antag, OX1R antag-1, OX1R antag-2)
Clc1ccc(-c2nc3ccc(Br)cn3c2Cc2cccc(Cl)c2)cc1	none (no result: CHO parental Ca, GPR7 antag, OX1R antag-1, OX1R antag-2)
CCOC(=O)Cn1nc(-c2ccccc2)c2cnc3ccc(C)cc3c21	TAAR1 antag 49
O=C(Nc1ccc(S(=O)(=O)N2CCOCC2)cc1)c1cc(-c2ccccc2O)n[nH]1	TAAR1 antag 54
O=C(Cc1ccccc1)Nc1cccc(-c2nnc(-c3ccco3)o2)c1	none
N/C(=N\OC(=O)c1ccc2ccccc2c1)c1cccc([N+](=O)[O-])c1	none
CC(O)(c1ccc(F)c(F)c1)c1nc(-c2ccc(S(C)(=O)=O)cc2)cs1 (stereo unspecified)	none (no result: CHO parental Ca, GPR7 antag, OX1R antag-1, OX1R antag-2)
O=C(Cc1ccccc1)Nc1nc2ccccc2[nH]1	none
Cc1[nH]c2ccccc2c1/C=N/NC(=O)c1cc(-c2ccccc2)n[nH]1	TAAR1 antag 60.9, OX1R antag-1 70.0
COc1cccc(CNC(=O)COc2cc3c(c4oc(=O)cc(C)c24)CCC(C)(C)O3)c1	TAAR1 antag 58
Cc1ccc(S(=O)(=O)N2C(c3cccc(Cl)c3)CC=C(C(=O)O)C2c2cccc(Cl)c2)cc1 (stereo unspecified)	none (no result: CHO parental Ca, GPR7 antag, OX1R antag-1, OX1R antag-2)
OC(c1ccccc1)C(O)C(c1ccccc1)N1CCCCC1 (stereo unspecified)	none (no result: CHO parental Ca, GPR7 antag, OX1R antag-1, OX1R antag-2)
CCCN(CCC)CC(O)Cn1c2ccccc2c2ccccc21 (stereo unspecified)	none
CC(=O)Oc1ccc(Nc2ccccc2)cc1	OX1R antag-1 50
O=C(O)c1cccc(Nc2cc(Cl)c3nonc3c2[N+](=O)[O-])c1	OX1R antag-1 57.8
S=C(NCCC(c1ccccc1)c1ccccc1)Nc1ccc(Cl)cc1	none
COc1ccccc1NC(=O)c1cc2cc(Br)ccc2cc1O	CHO parental Ca 45
COC(=O)[C@]12C[C@H](CC(=O)NCCC(C)C)C(=O)N(Cc3ccccc3)C1=C[C@H](C(C)(C)C)O[C@@H]2C	none (no result: CHO parental Ca, GPR7 antag, OX1R antag-1, OX1R antag-2)
CC1CCN(C(=O)COC(=O)CSc2ccc(C(N)=O)cc2[N+](=O)[O-])CC1	OX1R antag-1 63 (no result: GPR7 antag)
CCCc1ccc2ccc3ccccc3c2n1	none (no result: CHO parental Ca, GPR7 antag, OX1R antag-1, OX1R antag-2)
